This is a sample that favours compounds with a hit; in the whole collection about 0.77% have one here.
hIAP activ – human IAP activators, primary screen, biochemical, luminescence, uHTS; Intestinal-type alkaline phosphatase (Homo sapiens), P09923; purified human IAP, CDP-Star luminescence, 30 min; stronger effect = higher value; 1 = vehicle-only enzyme, 0 = enzyme-free background; actives 0.16% (n = 330,000); activation factor at 10 µM;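 active = activation factor of the enzyme at least 2-fold when tested at 20 µM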
Target sequence (P09923 whole entry, looked up): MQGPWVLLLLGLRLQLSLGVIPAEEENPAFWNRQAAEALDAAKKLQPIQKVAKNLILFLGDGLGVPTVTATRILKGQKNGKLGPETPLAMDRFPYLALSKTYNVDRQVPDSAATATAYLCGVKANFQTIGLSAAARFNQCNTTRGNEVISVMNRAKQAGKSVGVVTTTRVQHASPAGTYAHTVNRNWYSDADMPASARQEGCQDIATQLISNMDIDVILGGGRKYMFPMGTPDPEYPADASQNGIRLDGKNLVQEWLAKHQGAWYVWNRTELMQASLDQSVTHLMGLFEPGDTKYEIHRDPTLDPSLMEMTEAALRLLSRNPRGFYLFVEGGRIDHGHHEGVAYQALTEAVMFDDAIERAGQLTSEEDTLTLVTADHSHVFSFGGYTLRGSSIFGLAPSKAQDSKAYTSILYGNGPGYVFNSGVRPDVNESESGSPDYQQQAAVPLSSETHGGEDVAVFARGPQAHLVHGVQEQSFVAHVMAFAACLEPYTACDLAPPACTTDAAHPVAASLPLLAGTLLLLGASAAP
hIAP inh – human IAP inhibitors, primary screen, biochemical, luminescence, uHTS; inhibition, % at 10 µM; purified IAP, CDP-Star luminescence, 30 min; actives 0.12% (n = 330,000); AID 2544, 2010; Intestinal-type alkaline phosphatase (Homo sapiens), P09923;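 active = inhibition reaching a set limit with compound at 10 µM in the primary screen, cut at about 35% in these data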
bIAP inh – bovine intestinal alkaline phosphatase inhibitors, primary screen, selectivity assay for TNAP inhibitor project, biochemical, bovine IAP, CDP-star luminescence; alkaline phosphatase, intestinal [Bos taurus]; AID 1019, 2008; 190,000 tested, under 10 active; purified bovine IAP, 30 min; inhibition, % at 20 µM;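 active = over 50% inhibition of intestinal alkaline phosphatase at 20 µM in the single-dose screen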
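Assay system: bovine IAP enzyme; medium: DEA buffer 100 mM, pH 9.8, with MgCl2 1.0 mM, ZnCl2 0.02 mM; doses: 20 µM single dose; incubation: enzyme reaction for 30 min at room temperature; detection: CDP-star luminescence signal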
mIAP block – inhibitors of mouse IAP, primary screen, biochemical, luminescence, uHTS | intestinal alkaline phosphatase [Mus musculus] | purified mouse IAP, CDP-Star luminescence, 30 min | inhibition, % at 10 µM | actives 0.2% (n = 330,000);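 active = inhibition of at least 40% at 10 µM in the primary screen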
mIAP act – activators of mouse IAP, primary screen, biochemical, luminescence, uHTS | intestinal alkaline phosphatase [Mus musculus] | muIAP, CDP-Star luminescence, 30 min; stronger effect = higher value; 1 = vehicle-only enzyme signal, 0 = enzyme-free wells | activation factor at 10 µM | actives 0.24% (n = 330,000);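 active = activation factor of at least 2 at 20 µM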
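Assay system: mouse IAP enzyme; Reagent: CDP-Star chemiluminescent phosphatase substrate; Compound: DMSO-dissolved test compounds; Incubation: 30 min, room temperature; Technique: luminescence from enzymatic CDP-Star hydrolysis; Controls: DMSO-only wells and no-enzyme negative control.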
bIAP act – bovine intestinal alkaline phosphatase activators, primary screen, biochemical, bovine IAP, CDP-star luminescence; actives 0.17% (n = 200,000); alkaline phosphatase, intestinal [Bos taurus]; purified bovine IAP, 30 min; stronger effect = higher value; fold of DMSO-control signal, blank-subtracted; activation factor at 20 µM; AID 1016, 2008;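 active = activation factor of 2 or more at 20 µM, a signal rise over negative controls twice the positive control's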
mIAP inh conf – inhibitors of mouse IAP, confirmation, biochemical, luminescence, single concentration. AID 434971, 2010. inhibition, % at 10 µM. purified mouse IAP, CDP-Star luminescence, 30 min. shares compounds with mIAP block. actives 4.7% (n = 11,000);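 active = inhibition of at least 40% at 10 µM in either of the two replicates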
Of the large screens only hits and unclear results are named; the others gave an inactive call (follow-up assays come after a bar, where shown).

CC(=O)N1CCCc2cc(S(=O)(=O)N3CCCC3)ccc21	none (no result: bIAP inh, bIAP act)
COc1ccc(N=Nc2c(C)[nH]c3ccccc23)cc1	none (no result: bIAP inh, bIAP act)
NS(=O)(=O)c1ccc(-c2ccc(/C=N/NC(=O)c3ccc([N+](=O)[O-])cc3)o2)cc1	mIAP block 42 (no result: bIAP inh, bIAP act) | mIAP inh conf 45
O=C(O)CCCN1C(=O)/C(=C/C=C/c2ccco2)SC1=S	mIAP block 68 (no result: bIAP inh, bIAP act) | mIAP inh conf 69
CCc1nnc(NC(=O)c2ccc3ccccc3n2)s1	none
Oc1cccc(C=NCc2ccccc2)c1O	mIAP block 58 | mIAP inh conf 63
C#CCOCCOCCOCCNc1nc(N2CCN(C(=O)CCCCCCCCCCNC(=O)[C@@H](CCSC)n3cc(CCO)nn3)CC2)nc(N2CCN(C(=O)CCCCCCCCCCNC(=O)[C@H]([C@@H](C)CC)n3cc(CCCCN=C(N)N)nn3)CC2)n1	mIAP act 22 (no result: bIAP inh, bIAP act) | mIAP inh conf inactive
Cc1cccc(N2CSC3=C(C#N)C(c4ccc(C)o4)CC(=O)N3C2)c1 (centres undefined)	mIAP block 58 | mIAP inh conf 63
C#CCOCCOCCOCCNc1nc(N2CCN(C(=O)CCCCCCCCCCNC(=O)[C@H](CCCCN)n3cc(CCCC(=O)O)nn3)CC2)nc(N2CCN(C(=O)CCCCCCCCCCNC(=O)[C@H](CCCN=C(N)N)n3cc(C[C@@H](C)CC)nn3)CC2)n1	mIAP act 2.2 (no result: bIAP inh, bIAP act) | mIAP inh conf inactive
Cc1nnc(NC(=O)c2ccc(S(=O)(=O)N3CCOCC3)cc2)s1	none (no result: bIAP inh, bIAP act)
COc1ccccc1NS(=O)(=O)c1cc(NC(=O)Nc2cccc(C)c2)ccc1N1CCCCC1	mIAP act 5.6 | mIAP inh conf inactive
COc1ccccc1NC(=O)Nc1ccc(-n2ccc(C(F)(F)F)n2)cc1	none (no result: bIAP inh, bIAP act)
CC(=O)c1ccc(-c2ccc(/C=C(/Sc3n[nH]c(C)n3)C(=O)O)o2)cc1	none (no result: bIAP inh, bIAP act)
O=C(N/N=C/c1cc(Cl)cc([N+](=O)[O-])c1O)c1ccc2c(c1)OCO2	mIAP block 60 (no result: bIAP inh, bIAP act) | mIAP inh conf 68
CCc1cc(Cn2nc(-c3ccccc3)cc2C(=O)O)on1	none (no result: bIAP inh, bIAP act)
Cc1ccc(CC(=O)Nc2ncc([N+](=O)[O-])s2)cc1	none
CCOc1ccc(-n2c(O)cc(=O)[nH]c2=O)cc1	none (no result: bIAP inh, bIAP act)
O=C(N/C=C/c1ccccc1)Nc1ccc(Cl)cc1	mIAP act 4 | mIAP inh conf inactive
COC(=O)c1ccccc1NCc1cc(=O)oc2cc(O)c(O)cc12	mIAP block 44 (no result: bIAP inh, bIAP act) | mIAP inh conf 44
Cc1ccccc1C(=O)NNC(=O)CSc1nnc(-c2ccncc2)n1-c1ccccc1	none
Cc1ccc(COC(=O)NCc2cccnc2)cc1	none (no result: bIAP inh, bIAP act)
CCc1ccc(N2CSC3=C(C#N)C(c4cccs4)CC(=O)N3C2)cc1 (centres undefined)	none
CCN(CC)c1ccc(S(=O)(=O)N2CCOCC2)cc1NC(=O)Nc1ccccc1	mIAP act 4.7 (no result: bIAP inh, bIAP act) | mIAP inh conf inactive
COc1cccc(C(CC(=O)Nc2cccc3ccccc23)NC(=O)c2ccccc2)c1 (centres undefined)	mIAP act 2.1 | mIAP inh conf inactive
Fc1ccc(-c2[nH]ncc2CN(CC2CCC2)CC2CCCO2)c(F)c1 (centres undefined)	none
CC1CCCC(C)N1C(=O)COC(=O)/C=C/c1ccc(Br)o1 (centres undefined)	none (no result: bIAP inh, bIAP act)
O=C(COC(=O)c1cc(Br)ccc1Cl)NC(=O)NCc1ccccc1	none
Cc1nc(S/C(=C/c2ccc(-c3ccc(C(=O)O)cc3)o2)C(=O)O)n[nH]1	mIAP block 45 (no result: bIAP inh, bIAP act) | mIAP inh conf 45
C=C1c2cccc(O)c2C(=O)C2C(=O)[C@]3(O)C(=O)C(C(N)=O)C(=O)[C@@H](N(C)C)[C@@H]3[C@@H](O)[C@H]12 (some centres undefined)	mIAP block 49 (no result: bIAP inh, bIAP act) | mIAP inh conf 48
O=C(CCCN1C(=O)/C(=C\c2cccs2)SC1=S)Nc1cccc(C(=O)O)c1	none
COc1cc([C@@H]2c3cc4c(cc3[C@@H](O[C@@H]3O[C@@H]5CO[C@@H](C)O[C@H]5[C@H](O)[C@H]3O)[C@H]3COC(=O)[C@H]23)OCO4)cc(OC)c1O	none (no result: bIAP inh, bIAP act)
Cc1ccc(NC(=O)CSc2nnc3ccc(-c4ccncc4)nn23)cc1	none (no result: bIAP inh, bIAP act)
COc1cccc(NC(=O)Nc2ccc3c(c2)CCC3)c1	mIAP act 4.4 (no result: bIAP inh, bIAP act) | mIAP inh conf inactive
